A short description of assay [1]: inhibitors of TNFa-induced NFkB p65 translocation, primary screen, imaging, HUVEC, MLSMR starter and 10KST1 sets (AID 438;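 active means inhibition above 20% together with a positive visual image hit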;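 further: compound added about 3h40 before a 20 min TNFalpha stimulation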;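 on inhibition: signal is the nuclear over cytoplasmic p65 intensity ratio per well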). The settings on record: HUVEC TNFa-induced p65 nuclear translocation; cell count: measured here: nuclei count (cytotoxicity indicator), at 2.08 µM; inhibition: at 2 µM, stronger effect = higher value, 0% TNFa-plus-vehicle, 100% no-TNFa wells.
Assay [2] is described as follows: inhibitors of mutant huntingtin aggregation, primary screen, imaging, exon1htt(103Q)mCFP cells, high-content imaging (AID 483;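 active means visual image review flags a hit and inhibition of aggregation exceeds 20%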;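 further: compound exposure lasted 3 days before fixation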;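 on nuclei count: percent of the per-plate median nuclei count of sample wells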). To be noted: exon1htt(103Q)mCFP cell line, aggregate imaging, at 2 µM; inhibition of aggregation: stronger effect = higher value; nuclei count: measured here: cell count, toxicity.
Assay [3] is described as follows: inhibitors of E-selectin induction by TNFa, primary screen, imaging, HUVEC, immunofluorescence, MLSMR starter and 10KST1 sets (AID 487;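 active means visually confirmed hit in the image check and inhibition above 20%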;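 on inhibition: signal is fraction of cell area covered by stained E-selectin grains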;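 on nuclei count: 100% = median nuclei count of all wells on the same plate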). The settings on record: HUVEC TNFalpha-induced E-selectin immunofluorescence imaging, at 2 µM; inhibition: stronger effect = higher value; nuclei count: measured here: cell number, toxicity.
The target in assay [4] is Voltage-gated potassium channel subunit beta-2 (Rattus norvegicus) (UniProt P62483). Nature of the assay: KvBeta enzyme negative modulators, primary screen, biochemical, NADPH fluorescence (AID 622).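 Further: slope of raw intensity against log time taken from 70 to 1610 s.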 The settings on record: recombinant KvBeta, 4-cyanobenzaldehyde reduction, at 10 µM, stronger effect = higher value.
Chain of Voltage-gated potassium channel subunit beta-2 (Rattus norvegicus) (P62483 whole entry, looked up): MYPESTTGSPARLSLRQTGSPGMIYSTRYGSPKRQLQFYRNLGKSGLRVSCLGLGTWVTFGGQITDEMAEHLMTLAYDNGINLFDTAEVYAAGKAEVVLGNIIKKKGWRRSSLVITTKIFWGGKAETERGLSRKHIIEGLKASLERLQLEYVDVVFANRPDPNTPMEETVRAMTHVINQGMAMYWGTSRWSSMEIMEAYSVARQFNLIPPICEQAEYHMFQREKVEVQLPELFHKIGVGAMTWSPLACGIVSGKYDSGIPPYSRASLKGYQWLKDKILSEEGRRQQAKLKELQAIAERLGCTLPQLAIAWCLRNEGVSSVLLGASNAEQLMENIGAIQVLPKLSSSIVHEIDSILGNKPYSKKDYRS
For assay [5] the target is unchanged. Nature of the assay: KvBeta positive modulators, primary screen, biochemical, NADPH fluorescence (AID 623;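 active means NADPH fluorescence slope more negative than the mean of all samples by about 3 SD, 99.7% confidence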;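 further: fluorescence intensity change per second fitted from 20 to 320 s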). The settings on record: Recombinant KvBeta, NADPH fluorescence decrease slope, 10 min; at 10 µM; stronger effect = lower value.
Assay [6] concerns the target Muscarinic acetylcholine receptor M4 (Homo sapiens) (UniProt P08173). Nature of the assay: compounds altering M4/GIRK thallium flux, either direction, primary screen, M4 allosteric agonist project, cell-based, HEK293 M4/GIRK, BTC-AM (AID 625;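 active means fluorescence slope after compound addition differing from the mean of all tested samples at 99.7% confidence, mostly higher but some lower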;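 further: thallium influx through GIRK channels coupled to M4 in HEK293 cells with BTC-AM dye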). To be noted: at 10 µM, actives lie on both sides. Summed up: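 Material – HEK293 cells with M4 receptor and GIRK channels · Buffer or medium – pH 7.3 thallium assay buffer · Doses – one dose, 10 µM final · Timing – cells overnight at 37 °C, BTC-AM loading 1 h, reads 2 min total · Measured by – kinetic fluorescence with BTC-AM dye · Controls – carbachol and DMSO controls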

Assay [7] in a line: inhibitors of Sendai virus-induced IRF3 signaling, primary screen, TLR/RLR signaling modifier project, cell-based, Sendai virus stimulus, luciferase, 10K MLSCN set (AID 602276;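 active means inhibition at or above 50% at 10 µM; inactive means inhibition below 50%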;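 further: firefly luciferase from ISG56 promoter only with Renilla not read in this screen; 0% = Sendai virus plus DMSO and 100% = medium plus DMSO without virus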). The settings on record: HEK293 RL24 IRF3 luciferase reporter, at 10 µM, stronger effect = higher value.
The nature of assay [8]: inhibitors of poly I:C-induced TLR3 signaling, primary screen, cell-based, poly I:C stimulus, luciferase, 10K MLSCN set (AID 602277;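 active means inhibition of the reporter signal at or above 50%; inactive means inhibition below 50%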). To be noted: HEK293-TLR3 RL24 IRF3 luciferase reporter, at 10 µM, stronger effect = higher value. In general terms: A reporter such as luciferase makes a cellular process visible.

The source made the active and inactive calls.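 How the source made its calls, unless noted: active means fluorescence slope higher than the sample average by over 3 SD (cut at about -0.22 in these data, passing the limit was not always enough); inactive means the rest.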

Chain of Muscarinic acetylcholine receptor M4 (Homo sapiens) (P08173 whole entry, looked up): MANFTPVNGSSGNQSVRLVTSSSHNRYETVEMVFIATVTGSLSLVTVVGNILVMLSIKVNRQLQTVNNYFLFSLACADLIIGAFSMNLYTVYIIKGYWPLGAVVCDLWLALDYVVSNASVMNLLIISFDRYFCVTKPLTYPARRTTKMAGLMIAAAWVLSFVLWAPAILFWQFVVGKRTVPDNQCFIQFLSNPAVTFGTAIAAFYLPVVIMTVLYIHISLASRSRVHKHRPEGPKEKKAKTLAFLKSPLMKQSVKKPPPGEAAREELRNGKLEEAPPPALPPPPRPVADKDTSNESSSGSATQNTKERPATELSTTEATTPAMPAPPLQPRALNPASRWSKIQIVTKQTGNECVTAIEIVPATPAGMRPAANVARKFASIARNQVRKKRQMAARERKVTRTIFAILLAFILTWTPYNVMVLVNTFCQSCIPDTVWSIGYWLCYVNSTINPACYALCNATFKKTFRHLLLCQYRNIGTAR

Turning to `CCn1cc(C(=O)N2CCN(C(=O)c3ccco3)CC2)c2cc(OC)c(OC)cc2c1=O`, the cell count in assay [1] was determined as 235. The inhibition (in general, the drop in the measured response relative to a control, in per cent) is -2.3% (inactive) in assay [1], -55.5% (inactive) in assay [3], 13.9% (inactive) in assay [7] and 15.4% (inactive) in assay [8]. Moreover, the inhibition of aggregation in assay [2] was -10% (inactive). Also, the nuclei count in assay [2] was found to be 105%; in assay [3] it was 121%. The fluorescence slope is -0.515 (inactive) in assay [4] and 0.00709 (inactive) in assay [6]. Further, in assay [5], the NADPH fluorescence slope is 8.7e-05 (inactive).
In the case of `O=C(NCc1ccc(Cl)cc1)c1ccc(COCC(F)(F)F)o1`, the cell count in assay [1] was 702. The inhibition in assay [1] was -3.9% (inactive); in assay [3] it was -28.9% (inactive); in assay [7], -1.43% (inactive); in assay [8], -15.5% (inactive). Also, the inhibition of aggregation in assay [2] was -3.7% (inactive). The nuclei count worked out at 91.3% in assay [2] and 101% in assay [3]. For the same compound, the results for the fluorescence slope in assay [4] and in assay [6] were -0.421 (inactive) and 0.00521 (inactive), respectively. Moreover, the NADPH fluorescence slope in assay [5] was -0.00041 (inactive).
As for `CCOC(=O)C1CCN(C(=O)c2ccc(OC)cc2OC)CC1`, in assay [1], the cell count amounted to 676. In addition, the inhibition is -5.3% (inactive) in assay [1], 43.5% (inactive) in assay [3], 20% (inactive) in assay [7] and 20.5% (inactive) in assay [8]. In assay [2], the inhibition of aggregation is 0.1% (inactive). Moreover, the nuclei count in assay [2] was 97.6%; in assay [3], 86.8%. For the same compound, the fluorescence slope in assay [4] is -0.566 (inactive); in assay [6], 0.00429 (inactive). Moreover, the NADPH fluorescence slope in assay [5] was 5.6e-06 (inactive).
Take `CCNc1oc(COc2cccc(C)c2)nc1C#N`: the cell count in assay [1] stood at 791. In addition, the inhibition was -2.1% (inactive) in assay [1], -14.2% (inactive) in assay [3], -43.9% (inactive) in assay [7] and -83.4% (inactive) in assay [8]. For the same compound, the inhibition of aggregation in assay [2] is 15.8% (inactive). Further, the nuclei count in assay [2] turned out to be 114%; in assay [3] it was 111%. For the same compound, the results for the fluorescence slope in assay [4] and in assay [6] were -0.57 (inactive) and 0.00641 (inactive), respectively. The NADPH fluorescence slope in assay [5] was -5e-05 (inactive).
Regarding `CCCn1c2ccccc2c2nnc(SCC(=O)OCC)nc21`, the cell count in assay [1] was determined as 412. Also, the inhibition in assay [1] is -1.5% (inactive); in assay [3] it was 14.6% (inactive); in assay [7], 17.9% (inactive); in assay [8], 25% (inactive). For the same compound, the inhibition of aggregation in assay [2] was -3% (inactive). For the same compound, the nuclei count was determined as 124% in assay [2] and 104% in assay [3]. Further, the fluorescence slope was -0.536 (inactive) in assay [4] and 0.00386 (inactive) in assay [6]. Also, the NADPH fluorescence slope in assay [5] is -7.3e-05 (inactive).
For `Cn1nc(-c2ccc(C(=O)NCC3CCCO3)cc2)c2ccccc2c1=O` (centres undefined), in assay [1], the cell count is 796. Moreover, the inhibition is -3.5% (inactive) in assay [1], -18.3% (inactive) in assay [3], 19.3% (inactive) in assay [7] and 31.4% (inactive) in assay [8]. Also, the inhibition of aggregation in assay [2] was 37.8% (inactive). In addition, the nuclei count in assay [2] worked out at 104%; in assay [3] it was 116%. In addition, the fluorescence slope in assay [4] was -0.574 (inactive); in assay [6], 0.00681 (inactive). Also, the NADPH fluorescence slope in assay [5] was -5.3e-05 (inactive).
As for `Cc1ccc(S(=O)(=O)N2CCCC2)cc1S(=O)(=O)N1CCCC1`, the cell count in assay [1] was found to be 698. The inhibition in assay [1] is -9% (inactive); in assay [3], 10.3% (inactive); in assay [7], 13.4% (inactive); in assay [8], 12.9% (inactive). Also, the inhibition of aggregation in assay [2] is -7.5% (inactive). Further, the nuclei count in assay [2] was found to be 111%; in assay [3], 116%. For the same compound, the figures for the fluorescence slope in assay [4] and in assay [6] were -0.609 (inactive) and 0.00607 (inactive), respectively. Further, the NADPH fluorescence slope in assay [5] is -1.2e-05 (inactive).
With `c1ccc(CC2CCN(Cc3nc(-c4ccccc4)no3)CC2)cc1`, the cell count in assay [1] was 229. In addition, the inhibition is 4.2% (inactive) in assay [1], -139% (inactive) in assay [3], 5.55% (inactive) in assay [7] and -19% (inactive) in assay [8]. Also, the inhibition of aggregation in assay [2] is -5.2% (inactive). The nuclei count in assay [2] is 81.6%; in assay [3], 124%. The results for the fluorescence slope in assay [4] and in assay [6] were -0.456 (inactive) and 0.00542 (inactive), respectively. Besides, the NADPH fluorescence slope in assay [5] was -1.9e-05 (inactive).
With `CCOC(=O)C1CCN(C(=O)CSc2n[nH]c(=O)[nH]c2=O)CC1`, the cell count in assay [1] came out at 653. Also, the inhibition in assay [1] is 7.8% (inactive); in assay [3], 34.2% (inactive); in assay [7], 12.2% (inactive); in assay [8] it was 9.53% (inactive). For the same compound, in assay [2], the inhibition of aggregation was 16.5% (inactive). The nuclei count in assay [2] worked out at 88.6%; in assay [3], 114%. Besides, the fluorescence slope is -0.339 (inactive) in assay [4] and 0.00512 (inactive) in assay [6]. The NADPH fluorescence slope in assay [5] was -5.5e-05 (inactive).
On to `CCNC(=O)COc1ccc(Br)cc1Cl`, for which the cell count in assay [1] worked out at 302. In addition, the inhibition in assay [1] is 0% (inactive); in assay [3] it was 0.5% (inactive); in assay [7], -12.6% (inactive); in assay [8] it was -57.4% (inactive). Further, the inhibition of aggregation in assay [2] was -7.5% (inactive). Besides, the nuclei count in assay [2] came to 93.8%; in assay [3] it was 109%. In addition, the fluorescence slope was -0.547 (inactive) in assay [4] and 0.00609 (inactive) in assay [6]. The NADPH fluorescence slope in assay [5] was 2.4e-05 (inactive).
With `CCCC(C(=O)NCc1ccco1)N(C(=O)CNS(=O)(=O)c1ccc(Cl)cc1)C1CCCC1` (centres undefined), the cell count in assay [1] worked out at 387. The inhibition in assay [1] is -0.7% (inactive); in assay [3], -210% (inactive); in assay [7] it was 24.7% (inactive); in assay [8], 25.7% (inactive). The inhibition of aggregation in assay [2] was -2.5% (inactive). Besides, the nuclei count came out at 110% in assay [2] and 111% in assay [3]. For the same compound, the fluorescence slope is -0.522 (inactive) in assay [4] and 0.00544 (inactive) in assay [6]. Besides, the NADPH fluorescence slope in assay [5] was -1.1e-05 (inactive).
With `CCn1c(NCc2ccc(N(C)C)cc2)nc2ccccc21`, the cell count in assay [1] was determined as 627. Besides, the inhibition in assay [1] was 12.5% (inactive); in assay [3], -34.6% (inactive); in assay [7] it was -9.27% (inactive); in assay [8] it was -36.5% (inactive). Further, the inhibition of aggregation in assay [2] was -2.9% (inactive). Besides, the results for the nuclei count in assay [2] and in assay [3] were 96.5% and 116%, respectively. For the same compound, the fluorescence slope was -0.31 (inactive) in assay [4] and 0.00632 (inactive) in assay [6]. Moreover, the NADPH fluorescence slope in assay [5] is -2.4e-05 (inactive).
On to `CCCCNC(=O)c1cc(-c2ccc(F)cc2)on1`, for which, in assay [1], the cell count worked out at 240. Further, the inhibition in assay [1] was -2.8% (inactive); in assay [3], -39.2% (inactive); in assay [7] it was -21.5% (inactive); in assay [8], -168% (inactive). Also, the inhibition of aggregation in assay [2] was 5.2% (inactive). Further, the nuclei count was 106% in assay [2] and 120% in assay [3]. For the same compound, the fluorescence slope was -0.483 (inactive) in assay [4] and 0.00454 (inactive) in assay [6]. In assay [5], the NADPH fluorescence slope is -3.3e-05 (inactive).
Consider `COc1ccc(CNc2nc3nc(C)cc(C)n3n2)cc1OC`, for which, in assay [1], the cell count is 646. Besides, the inhibition was -15.5% (inactive) in assay [1], -5.7% (inactive) in assay [3], 13.3% (inactive) in assay [7] and 12.9% (inactive) in assay [8]. For the same compound, the inhibition of aggregation in assay [2] is 39.5% (active). The nuclei count in assay [2] came to 107%; in assay [3], 115%. Further, the fluorescence slope in assay [4] is -0.422 (inactive); in assay [6], 0.00355 (inactive). Moreover, in assay [5], the NADPH fluorescence slope is -0.000434 (inactive).

(Values after PubChem BioAssay.)
